# Data reported in PubChem BioAssay AID1381 (University of Pittsburgh Molecular Library Screening Center, 2008).
# Among all 220,000 compounds or so, about 1,000 (0.45%) were called active.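 How the source made its calls: active means plate z-score of nuclear minus cytoplasmic receptor signal below a set negative limit, without overly bright fluorescence or cell loss (cut at about -3.5 in these data, passing the limit was not always enough); inactive means the rest, inconclusive results apart.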 The list comes from a sample in which actives are over-represented; it also holds similar structures and randomly drawn compounds.
# Assay: inhibitors of GR-EGFP nuclear translocation, primary screen, dynein cargo transport inhibitor project, imaging, high-content, 3617.4 mouse cells (AID 1381)
# Settings: stimulated with dexamethasone, 1 µM
# In short: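 Buffer or medium: Induction medium lacking tetracycline, stripped serum | Also added: Dexamethasone agonist, 1.0 µM final, for 30 min | Timing: 48 h induction, 1 h compound, 30 min dex at 37 °C | Detection: Formaldehyde fixation, Hoechst nuclear stain, 10x automated fluorescence imaging | Measure: Nuclear versus cytoplasmic GR-EGFP signal, averaged per well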
# [1] = measured here: cell count per field, at 20 µM
# [2] = measured here: cytoplasmic GR-EGFP intensity, at 20 µM, stronger effect = higher value
# [3] = measured here: nuclear GR-EGFP intensity, at 20 µM, stronger effect = lower value
# [4] = measured here: cell count per field, at 50 µM
# [5] = measured here: cytoplasmic GR-EGFP intensity, at 50 µM, stronger effect = higher value
# [6] = measured here: nuclear GR-EGFP intensity, at 50 µM, stronger effect = lower value
SMILES,"z-score (at 20 µM, stronger effect = lower value)",z-score [1],z-score [2],z-score [3],"z-score (at 50 µM, stronger effect = lower value)",z-score [4],z-score [5],z-score [6]
O=C(/C=C/Sc1ncn[nH]1)c1ccc(Cl)cc1,-3.98 (active),0.0934,1.02,-1.6,–,–,–,–
O=C(/C=C/c1ccccc1)c1ccccc1O,-0.596 (inactive),0.171,-0.18,0.0198,–,–,–,–
Nc1ccccc1SCc1cc([N+](=O)[O-])cc2c1OCOC2,-0.839 (inactive),0.822,3.91,0.0233,–,–,–,–
CC(=O)Nc1cccc([N+](=O)[O-])c1,0.101 (inactive),0.386,-0.384,0.092,–,–,–,–
O=C(CSc1nnc(-c2cccnc2)n1Cc1ccco1)c1ccc(Cl)cc1,-0.358 (inactive),-0.0648,-0.209,-0.055,–,–,–,–
O=C(CC(NC(=O)c1ccccc1)c1ccccc1)Nc1ccc(F)c(F)c1 (stereo unspecified),-0.729 (inactive),0.477,-0.215,-0.567,–,–,–,–
O=C1C=CC(=O)N1c1ccc(N2CCCCC2)cc1,-4.11 (active),-2.21,2.18,-1.81,–,–,–,–
Cc1ccc(CNC(=O)Cn2c(=O)c3sccc3n(Cc3cccc([N+](=O)[O-])c3)c2=O)cc1,-0.763 (inactive),0.845,-0.184,-0.435,–,–,–,–
O=C(CCl)Nc1cccc(CP(=O)(c2ccccc2)c2ccccc2)c1,-3.86 (active),0.102,0.338,-1.58,–,–,–,–
CC1CCN(C(=O)c2ccc(S(=O)(=O)Cc3cc(F)ccc3F)c([N+](=O)[O-])c2)CC1,-3.71 (active),-1.15,0.395,-2.24,–,–,–,–
O=[N+]([O-])c1cccc(-c2nnc3c4ccccc4c4ccccc4n23)c1,-0.00649 (inactive),0.483,1.22,0.469,–,–,–,–
O=C(/C=C/c1cccs1)c1cc(Cl)ccc1OC(=O)N1CCOCC1,-4.66 (active),0.865,0.34,-2.08,–,–,–,–
O=C(CSc1ccccc1F)NC1CCS(=O)(=O)C1 (stereo unspecified),-0.432 (inactive),0.683,-0.305,0.2,–,–,–,–
O=C(CCc1nnc(CCCCc2ccccc2)o1)NC(c1cccnc1)C(F)(F)F (stereo unspecified),-0.699 (inactive),1.17,-0.266,-0.517,–,–,–,–
CC(Nc1ccccc1)c1cccnc1 (stereo unspecified),-0.716 (inactive),0.0401,-0.305,-0.598,–,–,–,–
Cn1c2ccccc2c(=O)c2c(O)cccc21,-0.39 (inactive),0.337,-0.342,-0.208,–,–,–,–
CC(=O)Nc1ccccc1OC(=O)N1CCOCC1,–,–,–,–,-0.424 (inactive),0.445,-0.192,-0.0276

SMILES,"z-score (at 20 µM, stronger effect = lower value)",z-score [1],z-score [2],z-score [3],"z-score (at 50 µM, stronger effect = lower value)",z-score [4],z-score [5],z-score [6]
CCn1c(SCC(=O)Nc2nc(C)cs2)nnc1C(C)NC(=O)c1ccccc1 (stereo unspecified),0.931 (inactive),-0.274,-0.247,-0.608,–,–,–,–
Cc1nc(-c2nnc(SCC(=O)Nc3cc(C(F)(F)F)cc(C(F)(F)F)c3)n2C)cs1,0.49 (inactive),-0.365,-0.261,0.826,–,–,–,–
O=C(CCCOc1ccccc1)NCc1ccco1,0.563 (inactive),-0.922,-0.00359,0.541,–,–,–,–
O=C1c2cccc3cc(Br)cc(c23)C(=O)N1Nc1ccccc1,0.228 (inactive),0.252,-0.199,0.671,–,–,–,–
Cc1ccc(Cl)cc1N1CCN(C(=O)c2cccc3c(=O)c(C)c(-c4ccccc4)oc23)CC1,-0.56 (inactive),0.953,-0.179,-0.287,–,–,–,–
COC(=O)c1cc(C(=O)N(Cc2ccccc2)c2ccccn2)cc([N+](=O)[O-])c1,-0.154 (inactive),-0.0688,-0.223,-0.31,–,–,–,–
Cc1ccc(S(=O)(=O)C2C(=O)NC3(C)CC2c2ccccc2O3)cc1 (stereo unspecified),-0.689 (inactive),-0.187,-0.199,-0.503,–,–,–,–
CCC1(CC)NC(=O)N(CC(=O)OCC(=O)NC(=O)c2ccccc2)C1=O,-0.1 (inactive),1.43,-0.273,0.236,–,–,–,–
Cc1cc(-c2n[nH]c(=S)n2/N=C/c2ccco2)n[nH]1,0.146 (inactive),-0.499,-0.239,-0.0329,–,–,–,–
Fc1ccccc1/C=C1\CCCC2=C1Nc1ncnn1C2c1ccccc1F (stereo unspecified),-4.08 (active),0.757,0.917,-1.5,–,–,–,–
COCC1CCCN(Cc2nc(-c3ccc4c(c3)OCO4)no2)C1 (stereo unspecified),0.118 (inactive),0.19,-0.27,0.224,–,–,–,–
COc1cc(/C=N\NC(=O)CNC(=O)c2cccc([N+](=O)[O-])c2)ccc1O,2.51 (inactive),-1.15,0.0365,1.56,–,–,–,–
O=C(NNC(=O)c1ccccc1[N+](=O)[O-])Nc1ccccc1C(F)(F)F,-1.96 (inactive),0.934,-0.0968,-0.966,–,–,–,–
Cc1c(C#N)c(NC(=O)c2ccccc2)n(Cc2ccccc2)c1C,-0.291 (inactive),0.341,-0.155,-0.456,–,–,–,–
COc1ccc(/C=N/N=C2/C(=O)Nc3ccccc32)cc1O,0.0879 (inactive),-1.02,0.671,0.854,–,–,–,–
CC(=O)c1cc(C#N)c(SCC(=O)Nc2nccs2)nc1C,0.633 (inactive),-0.767,-0.205,1,–,–,–,–
CCN(Cc1nc2ccccc2c(=O)[nH]1)Cc1cc(=O)oc2cc(C)c(C)cc12,–,–,–,–,0.712 (inactive),0.798,-0.276,-0.426
